System: MS2 coat protein
Assay: apparent Kd, MS2 coat protein; higher = weaker binding; RNA-MaP array; FMN 200 µM where present
Method in brief: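 Stalled E. coli RNA polymerase transcribed the designs on Illumina sequencing-chip clusters. SNAP-549-labelled MS2 coat protein was titrated from 0.7 or 1.5 nM, doubling to 3 µM, without and then with constant ligand, in 100 mM Tris-HCl pH 7.5, 80 mM KCl, 4 mM MgCl2, BSA, DTT, yeast tRNA and Tween-20. Per-cluster binding curves were fitted to green signal normalised to red-channel RNA signal and control-cluster median Fmax. The apparent Kd is the median of the filtered fits.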

[1] = designed as: OFF switch for flavin mononucleotide, no ligand
[2] = ligand present: flavin mononucleotide, designed as: OFF switch for flavin mononucleotide
[3] = designed as: ON switch for flavin mononucleotide, no ligand
[4] = ligand present: flavin mononucleotide, designed as: ON switch for flavin mononucleotide

Sequence | apparent Kd [1] [nM] | apparent Kd [2] [nM] | apparent Kd [3] [nM] | apparent Kd [4] [nM]
CUCUCUCAUCGAGGAUAUCGAACUUCCACCCUUCGAGAAGGCGACAUGAGGAUCACCCAUGUAAGGAGGACACUCACUCACACA | 22.6 | 20.9 | – | –
AGUGCGUAUGUGAGGAUAUGCUGGUCCUUGGAUCAGCAGAAGGCACAUGAGGAUCACCCAUGUGGUGUCGUACC | 209 | 36.4 | – | –
CCCGUGUUAGGAUAUACGGCACACCCACCAGCGGGUGUAUAGUAGAAGGAACAUGAGGAUCACCCAUGUAUAAC | 34.9 | 51.4 | – | –
CUUCGACAUGAGGAUCACCCAUGUCAGGAUAUUGUGUAUCGGGUUUUUUACGGAUAGGCAAGAAGGGAUGUGUG | 35.6 | 34.2 | – | –
GAUCCUUCUGUUAGGAUAUGCUUUGGGCUUCCGCUGCAGAAGGAACAUGAGGAUCACCCAUGUCCGAUGCCGUC | 74 | 89.4 | – | –
ACCUUACAUGAGGAUCACCCAUGUUAGGAUAUCUCGCUUGCGCAAUCACAACGCAAGCAGAGAAGGGACGCGGG | 29.1 | 33.4 | – | –
AAGAUGUCUUGAGGAUAUCCAAAGGAAACCGCAGGAGAAGGCAGGACAUGAGGAUCACCCAUGUUGGGUUUAAUGCGAACAUAA | 102 | 342 | – | –
UCUCAUAUGCAGGAUAUCCAUGGCGGGCGGAGAGGAGAAGGGCAUACAUGAGGAUCACCCAUGUGUCCCGUGGG | 27.2 | 41.2 | – | –
AAAAAGUCAGGAUAUGCGAAGGCGUCUGAUAGACGAGGCUAGCAGAAGGGACAUGAGGAUCACCCAUGUGGAAA | 79.4 | 135 | – | –
UUAAAACGUGUGAGGAUAUCGAGAGUAGCUGAUCUCGAGAAGGCACAUGAGGAUCACCCAUGUGGCCUGCACCG | 14.6 | 14.7 | – | –
GUCAGCUCGUGAGGAUAUACAUGUGCUGGAAACAGCACUAAUUAAAUCACAUGAGGAUCACCCAUGUAGAAGGCACGAGCUGAU | 16.4 | 23.6 | – | –
UCGUACAUUCGAGGAUAUCGGUGAUAAAUAAUACGAGAAGGCGAUUUUAGGCAUAACGCCUUAGACAUGAGGAUCACCCAUGUA | – | – | 68.1 | 55.1
UGGGUUACAGGAUAUACAUGAGGAUCACCCAUGUCAUGUUUCGUGGCGGAUAGCUCGAGUAGAAGGGUGCAUCC | 50 | 60.4 | – | –
GUAAGCAUGUCAGGAUAUCGCAAUAUCAAACCGUGAGAAGGGACAUGAGGAUCACCCAUGUAUUGUUCGGGAGGACCCAGCUGA | 67.3 | 358 | – | –
GUAGAGUAGUGAGGAUAUACGAGAUCGAUAGAUCGGCGAUCCAUAUAUACAUGAGGAUCACCCAUGUAGAAGGCACUUCUCUAC | 6.99 | 103 | – | –
UGGUACAUCGGAGGAUAUCAUGUAGACACAUGAGGAUCACCCAUGUCGAUGGAGACAUCGGAGAUUGAGAAGGCCGAUGUACCU | – | – | 503 | 23.3
GCUCGAUGAGCUGUCUACAUGAGGAUCACCCAUGUAGAUGGGCAGGAUAUUUACGUGCUUUAUGUAGAGAAGGGCCCAUCGAGC | – | – | – | 28.8
AGCUGGUGACAGCAUCCAUCAAAACAUGAGGAUCACCCAUGUAGAAGGCUGUACGGUUACCGUACAGAGGAUAUACAAUGAUGU | 15.2 | 26.2 | – | –
UUUAUUUAGGCAGGAUAUACAUGUAUAUAUAUUUCUUUAUAUCUUAUUACAUGAGGAUCACCCAUGUAGAAGGGCCUUAUUAUA | 17.3 | 23.6 | – | –
CGCAACAUACAGAAGGAGUUAUUGAGAGGUUUACUAGGAUAUGUUCACAUGAGGAUCACCCAUGUCGUUUGGUUUUUUGUUGCG | 18.4 | 11.2 | – | –
GGCAAGUCAGGAUAUGCGAAGUCAGGACACACACUGACGAAGCAGAAGGGACAUGAGGAUCACCCAUGUAAGCC | 31.9 | 19.9 | – | –
UUUGGGCCCUCAUCCCUCGACACAUGAGGAUCACCCAUGUGCAGAAGGUGGAGACCCGAGGUCGCCAAGGAUAUGCAAUGGGAC | 15.8 | 10.2 | – | –
GAAGUUGGUAGGCCCUCGGAACAUGAGGAUCACCCAUGUAAGGAGGAUAUGCCCGGUACCCGCUGGCAGAAGGCCUUAUAAGAA | 11.1 | 68.8 | – | –
AGCAACAUGAGGAUCACCCAUGUUGGUUCGAAAACGGACUCACAGGAUAUACGGCAUAAUCGCUCGUAGAAGGGUGCGUCCUCA | – | – | 14 | 12.8
